Test results taken from ChEMBL document CHEMBL4689842, “EUbOPEN Chemogenomics Library wave 1” (2021).

Tests used:
Format in all cases: toxicity, cell-based
Fibroblast = experiment: Incucyte cell viability with human fibroblast; details: 10 µM, compound concentration 10 uM; further: filed as whole numbers so only -1 and 0 and 1 occur
U2OS [1] = experiment: Multiplex assay against U2OS; details: human
Procedure, shortened: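 Hoechst33342, BioTracker Green Microtubule Cytoskeleton Dye, MitoTracker Red and Annexin V Alexa Fluor 680 were added to live cells at seeding, and imaging on a CQ1 microscope at 37°C and 5% CO2 followed compound addition. Gating by CellPathfinder machine learning separated cells into Hoechst high-intensity objects or normal cells, then normal cells into healthy, pyknosed or fragmented nuclei, then pyknosed cells into mitotic or apoptotic. Per cents of healthy-nucleus cells are reported for the tubulin, mitochondrial-mass and membrane-permeability phenotypes.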

HEK-293T = experiment: Incucyte cell viability with HEK293T; details: human, 10 µM, compound concentration 10 uM; further: filed as whole numbers so only -1 and 0 and 1 occur
U2OS [2] = experiment: Incucyte cell viability with U2OS; details: human, 10 µM, compound concentration 10 uM; further: filed as whole numbers so only -1 and 0 and 1 occur
[3] = 0 h, replicate number 2, timepoint 0 hours
[4] = 24 h, replicate number 1, timepoint 24 hours
[5] = 12 h, 1 µM, compound concentration 1 uM, replicate 1
[6] = 12 h, 1 µM, compound concentration 1 uM, replicate 2
[7] = 12 h, 10 µM, compound concentration 10 uM, replicate 1
[8] = 12 h, 10 µM, compound concentration 10 uM, replicate 2
[9] = 24 h, 1 µM, compound concentration 1 uM, replicate 1
[10] = 24 h, 1 µM, compound concentration 1 uM, replicate 2
[11] = 24 h, 10 µM, compound concentration 10 uM, replicate 1
[12] = 24 h, 10 µM, compound concentration 10 uM, replicate 2
[13] = 48 h, 1 µM, compound concentration 1 uM, replicate 1
[14] = 48 h, 1 µM, compound concentration 1 uM, replicate 2
[15] = 48 h, 10 µM, compound concentration 10 uM, replicate 1
[16] = 48 h, 10 µM, compound concentration 10 uM, replicate 2
[17] = 18 h, replicate number 1, timepoint 18 hours

N#CCNC(=O)c1ccc(-c2ccnc(Nc3ccc(N4CCOCC4)cc3)n2)cc1 [MOMELOTINIB]
Growth Rate (Fibroblast; [3]): 0 | Growth Rate (Fibroblast; [4]): 1 | Population Apoptotic (%) (U2OS [1]; [5]): 70% | Population Fragmented Nuclei (%) (U2OS [1]; [5]): 12% | Population Healthy Nuclei (%) (U2OS [1]; [5]): 77% | Population Hoechst High Intensity Objects (%) (U2OS [1]; [5]): 5% | Population Membrane Permeable-Phenotype (%) (U2OS [1]; [5]): 9% | Population Mitochondria Different-Phenotype (%) (U2OS [1]; [5]): 6% | Population Mitotic Cells (%) (U2OS [1]; [5]): 29% | Population Normal (%) (U2OS [1]; [5]): 94% | Population Pyknosed Nuclei (%) (U2OS [1]; [5]): 10% | Population Tubulin-Different-Phenotype (%) (U2OS [1]; [5]): 18% | Total Cell Count (U2OS [1]; [5]): 3583 | Population Apoptotic (%) (U2OS [1]; [6]): 60% | Population Fragmented Nuclei (%) (U2OS [1]; [6]): 1% | Population Healthy Nuclei (%) (U2OS [1]; [6]): 88% | Population Hoechst High Intensity Objects (%) (U2OS [1]; [6]): 8% | Population Membrane Permeable-Phenotype (%) (U2OS [1]; [6]): 2% | Population Mitochondria Different-Phenotype (%) (U2OS [1]; [6]): 13% | Population Mitotic Cells (%) (U2OS [1]; [6]): 40% | Population Normal (%) (U2OS [1]; [6]): 91% | Population Pyknosed Nuclei (%) (U2OS [1]; [6]): 9% | Population Tubulin-Different-Phenotype (%) (U2OS [1]; [6]): 11% | Total Cell Count (U2OS [1]; [6]): 3119 | Population Apoptotic (%) (U2OS [1]; [7]): 44% | Population Fragmented Nuclei (%) (U2OS [1]; [7]): 18% | Population Healthy Nuclei (%) (U2OS [1]; [7]): 57% | Population Hoechst High Intensity Objects (%) (U2OS [1]; [7]): 6% | Population Membrane Permeable-Phenotype (%) (U2OS [1]; [7]): 10% | Population Mitochondria Different-Phenotype (%) (U2OS [1]; [7]): 20% | Population Mitotic Cells (%) (U2OS [1]; [7]): 55% | Population Normal (%) (U2OS [1]; [7]): 93% | Population Pyknosed Nuclei (%) (U2OS [1]; [7]): 23% | Population Tubulin-Different-Phenotype (%) (U2OS [1]; [7]): 20% | Total Cell Count (U2OS [1]; [7]): 180 | Population Apoptotic (%) (U2OS [1]; [8]): 13% | Population Fragmented Nuclei (%) (U2OS [1]; [8]): 27% | Population Healthy Nuclei (%) (U2OS [1]; [8]): 47% | Population Hoechst High Intensity Objects (%) (U2OS [1]; [8]): 10% | Population Membrane Permeable-Phenotype (%) (U2OS [1]; [8]): 0% | Population Mitochondria Different-Phenotype (%) (U2OS [1]; [8]): 6% | Population Mitotic Cells (%) (U2OS [1]; [8]): 86% | Population Normal (%) (U2OS [1]; [8]): 89% | Population Pyknosed Nuclei (%) (U2OS [1]; [8]): 24% | Population Tubulin-Different-Phenotype (%) (U2OS [1]; [8]): 6% | Total Cell Count (U2OS [1]; [8]): 56 | Population Apoptotic (%) (U2OS [1]; [9]): 42% | Population Fragmented Nuclei (%) (U2OS [1]; [9]): 14% | Population Healthy Nuclei (%) (U2OS [1]; [9]): 78% | Population Hoechst High Intensity Objects (%) (U2OS [1]; [9]): 3% | Population Membrane Permeable-Phenotype (%) (U2OS [1]; [9]): 10% | Population Mitochondria Different-Phenotype (%) (U2OS [1]; [9]): 9% | Population Mitotic Cells (%) (U2OS [1]; [9]): 57% | Population Normal (%) (U2OS [1]; [9]): 96% | Population Pyknosed Nuclei (%) (U2OS [1]; [9]): 7% | Population Tubulin-Different-Phenotype (%) (U2OS [1]; [9]): 17% | Total Cell Count (U2OS [1]; [9]): 3609 | Population Apoptotic (%) (U2OS [1]; [10]): 66% | Population Fragmented Nuclei (%) (U2OS [1]; [10]): 7% | Population Healthy Nuclei (%) (U2OS [1]; [10]): 86% | Population Hoechst High Intensity Objects (%) (U2OS [1]; [10]): 10% | Population Membrane Permeable-Phenotype (%) (U2OS [1]; [10]): 6% | Population Mitochondria Different-Phenotype (%) (U2OS [1]; [10]): 15% | Population Mitotic Cells (%) (U2OS [1]; [10]): 33% | Population Normal (%) (U2OS [1]; [10]): 89% | Population Pyknosed Nuclei (%) (U2OS [1]; [10]): 5% | Population Tubulin-Different-Phenotype (%) (U2OS [1]; [10]): 8% | Total Cell Count (U2OS [1]; [10]): 3108 | Population Apoptotic (%) (U2OS [1]; [11]): 61% | Population Fragmented Nuclei (%) (U2OS [1]; [11]): 20% | Population Healthy Nuclei (%) (U2OS [1]; [11]): 46% | Population Hoechst High Intensity Objects (%) (U2OS [1]; [11]): 8% | Population Membrane Permeable-Phenotype (%) (U2OS [1]; [11]): 13% | Population Mitochondria Different-Phenotype (%) (U2OS [1]; [11]): 20% | Population Mitotic Cells (%) (U2OS [1]; [11]): 38% | Population Normal (%) (U2OS [1]; [11]): 91% | Population Pyknosed Nuclei (%) (U2OS [1]; [11]): 33% | Population Tubulin-Different-Phenotype (%) (U2OS [1]; [11]): 20% | Total Cell Count (U2OS [1]; [11]): 194 | Population Apoptotic (%) (U2OS [1]; [12]): 45% | Population Fragmented Nuclei (%) (U2OS [1]; [12]): 31% | Population Healthy Nuclei (%) (U2OS [1]; [12]): 52% | Population Hoechst High Intensity Objects (%) (U2OS [1]; [12]): 5% | Population Membrane Permeable-Phenotype (%) (U2OS [1]; [12]): 28% | Population Mitochondria Different-Phenotype (%) (U2OS [1]; [12]): 34% | Population Mitotic Cells (%) (U2OS [1]; [12]): 54% | Population Normal (%) (U2OS [1]; [12]): 94% | Population Pyknosed Nuclei (%) (U2OS [1]; [12]): 16% | Population Tubulin-Different-Phenotype (%) (U2OS [1]; [12]): 14% | Total Cell Count (U2OS [1]; [12]): 59 | Population Apoptotic (%) (U2OS [1]; [13]): 27% | Population Fragmented Nuclei (%) (U2OS [1]; [13]): 9% | Population Healthy Nuclei (%) (U2OS [1]; [13]): 82% | Population Hoechst High Intensity Objects (%) (U2OS [1]; [13]): 3% | Population Membrane Permeable-Phenotype (%) (U2OS [1]; [13]): 2% | Population Mitochondria Different-Phenotype (%) (U2OS [1]; [13]): 18% | Population Mitotic Cells (%) (U2OS [1]; [13]): 72% | Population Normal (%) (U2OS [1]; [13]): 96% | Population Pyknosed Nuclei (%) (U2OS [1]; [13]): 7% | Population Tubulin-Different-Phenotype (%) (U2OS [1]; [13]): 19% | Total Cell Count (U2OS [1]; [13]): 3211 | Population Apoptotic (%) (U2OS [1]; [14]): 100% | Population Fragmented Nuclei (%) (U2OS [1]; [14]): 7% | Population Healthy Nuclei (%) (U2OS [1]; [14]): 89% | Population Hoechst High Intensity Objects (%) (U2OS [1]; [14]): 2% | Population Membrane Permeable-Phenotype (%) (U2OS [1]; [14]): 8% | Population Mitochondria Different-Phenotype (%) (U2OS [1]; [14]): 17% | Population Mitotic Cells (%) (U2OS [1]; [14]): 0% | Population Normal (%) (U2OS [1]; [14]): 97% | Population Pyknosed Nuclei (%) (U2OS [1]; [14]): 2% | Population Tubulin-Different-Phenotype (%) (U2OS [1]; [14]): 22% | Total Cell Count (U2OS [1]; [14]): 3226 | Population Apoptotic (%) (U2OS [1]; [15]): 72% | Population Fragmented Nuclei (%) (U2OS [1]; [15]): 29% | Population Healthy Nuclei (%) (U2OS [1]; [15]): 26% | Population Hoechst High Intensity Objects (%) (U2OS [1]; [15]): 4% | Population Membrane Permeable-Phenotype (%) (U2OS [1]; [15]): 20% | Population Mitochondria Different-Phenotype (%) (U2OS [1]; [15]): 20% | Population Mitotic Cells (%) (U2OS [1]; [15]): 27% | Population Normal (%) (U2OS [1]; [15]): 95% | Population Pyknosed Nuclei (%) (U2OS [1]; [15]): 43% | Population Tubulin-Different-Phenotype (%) (U2OS [1]; [15]): 25% | Total Cell Count (U2OS [1]; [15]): 241 | Population Apoptotic (%) (U2OS [1]; [16]): 53% | Population Fragmented Nuclei (%) (U2OS [1]; [16]): 33% | Population Healthy Nuclei (%) (U2OS [1]; [16]): 44% | Population Hoechst High Intensity Objects (%) (U2OS [1]; [16]): 11% | Population Membrane Permeable-Phenotype (%) (U2OS [1]; [16]): 26% | Population Mitochondria Different-Phenotype (%) (U2OS [1]; [16]): 38% | Population Mitotic Cells (%) (U2OS [1]; [16]): 46% | Population Normal (%) (U2OS [1]; [16]): 88% | Population Pyknosed Nuclei (%) (U2OS [1]; [16]): 22% | Population Tubulin-Different-Phenotype (%) (U2OS [1]; [16]): 26% | Total Cell Count (U2OS [1]; [16]): 71 | Growth Rate (HEK-293T; 0 h, replicate number 1, timepoint 0 hours): 0 | Growth Rate (HEK-293T; [17]): 0 | Growth Rate (HEK-293T; 18 h, replicate number 2, timepoint 18 hours): 1 | Growth Rate (HEK-293T; [4]): 0 | Growth Rate (U2OS [2]; [3]): 1 | Growth Rate (U2OS [2]; 12 h, replicate number 1, timepoint 12 hours): 1 | Growth Rate (U2OS [2]; [17]): 0 | Growth Rate (U2OS [2]; [4]): 0
